# Measured values: ChEMBL document CHEMBL2010749, “Cytotoxic phloroglucinols from the leaves of Myrtus communis” (J Nat Prod, 2012)
# How the values were obtained:
# MT4 = test: Cytotoxicity against human MT4 cells after 96 hrs; type: functional, cell-based; conditions: MT4, 96 h
# HepG2 = test: Cytotoxicity against human HepG2 cells after 96 hrs; type: functional, cell-based; conditions: HepG2, 96 h
# DU-145 = test: Cytotoxicity against human DU145 cells after 96 hrs; type: functional, cell-based; conditions: DU-145, 96 h
# Staphylococcus aureus = test: Antibacterial activity against Staphylococcus aureus ATCC 25923 after 20 hrs by doubling dilution method; type: functional; conditions: ATCC 25923, 20 h
# Procedure, shortened: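 Broth doubling-dilution in 96-well format: overnight nutrient-broth cultures (37 °C) adjusted to about 10^5 cells/mL; compound stocks in EtOH diluted 2-fold across wells in culture suspension. After 20 h at 37 °C in moist atmosphere, thiazolyl blue tetrazolium added, 4 h further incubation; living bacteria seen as violet turbid wells; MIC read as lowest inhibitory concentration.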
# [1] = Selectivity ratio of IC50 for human CRL7065 to MIC for Staphylococcus aureus ATCC 25923; type: functional
SMILES,MIC (Staphylococcus aureus) [µM],IC50 (MT4) [µM],IC50 (HepG2) [µM],IC50 (DU-145) [µM],Ratio [1]
COc1cc([C@@H]2c3cc4c(cc3[C@@H](O[C@@H]3O[C@@H]5CO[C@@H](C)O[C@H]5[C@H](O)[C@H]3O)[C@H]3COC(=O)[C@H]23)OCO4)cc(OC)c1O [ETOPOSIDE],–,0.09,4,3,–
CC(C)[C@@H]1C[C@@]2(CC[C@]3(C(C)C)C[C@H]23)OC2=C1C(=O)C(C)(C)C(=O)C2(C)C (relative stereo),> 560,41.4,–,–,–
CC[C@@]1(O)C(=O)OCc2c1cc1n(c2=O)Cc2cc3ccccc3nc2-1 [CAMPTOTHECIN],–,–,0.02,0.015,–

# Second part, led by results:
MIC (Staphylococcus aureus) [µM],SMILES,IC50 (MT4) [µM],IC50 (HepG2) [µM],IC50 (DU-145) [µM],Ratio [1]
2.2,CC(C)C(=O)c1c(O)c([C@H](C2=C(O)C(C)(C)C(=O)C(C)(C)C2=O)C(C)C)c(O)c([C@H](C2=C(O)C(C)(C)C(=O)C(C)(C)C2=O)C(C)C)c1O [MYRTUCOMMULONE A],4.7,6,5,–
4,O=C(N[C@H](CO)[C@H](O)c1ccc([N+](=O)[O-])cc1)C(Cl)Cl [CHLORAMPHENICOL],–,–,–,–
> 560,C=C1CC[C@]2(C)OC3=C(C(=O)C(C)(C)C(=O)C3(C)C)[C@@H](C(C)C)[C@@H]2[C@H]1C1CCCC1(C)C (relative stereo),> 100,–,–,–
0.38,CC(C)C(=O)c1c(O)c([C@H](C2=C(O)C(C)(C)C(=O)C(C)(C)C2=O)C(C)C)c2c3c1OC(C)(C)C[C@H]3[C@H]1C(C)(C)C(=O)C(C)(C)[C@@]1(O)O2 (relative stereo),2.1,4,3,35
